# Test results reported in ChEMBL document CHEMBL5705906 (Nat Commun, 2017).
# Calls of active or inactive are those of the source. The calls are words filed in the database; no cut-off is given here.
# What was measured:
# [1] = test system: BaF3; experiment: Inhibition of EGFR-C797S/T790M/del19 mutant in mouse BaF3 cells assessed as reduction in EGFR phosphorylation at 300 nM incubated for 6 hrs by Western blotting analysis; assay type: cell-based
# [2] = test system: BaF3; experiment: Inhibition of EGFR-C797S/T790M/L858R mutant in mouse BaF3 cells assessed as inhibition of EGFR phosphorylation at 10 to 1000 nM incubated for 6 hrs by Western blotting analysis; assay type: cell-based; settings: dose 10-1000 nM
# Outline: (§1)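 Ba/F3 cells expressing EGFR-L858R-series mutants treated with inhibitors for 6 h. SDS lysates quantified by BCA, run on SDS-PAGE and blotted to PVDF. Probed for phospho-EGFR (Tyr1068), total EGFR and downstream phospho-proteins.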
# [3] = test system: BaF3; experiment: Inhibition of EGFR-C797S/T790M/L858R mutant expressed in mouse BaF3 cells assessed as inhibition of Akt phosphorylation at 10 to 1000 nM incubated for 6 hrs by Western blotting analysis; assay type: cell-based; settings: dose 10-1000 nM; outline: as §1
# [4] = test system: BaF3; experiment: Inhibition of EGFR-C797S/T790M/L858R mutant in mouse BaF3 cells assessed as inhibition of S6 phosphorylation at 10 to 1000 nM incubated for 6 hrs by Western blotting analysis; assay type: cell-based; settings: dose 10-1000 nM; outline: as §1
# [5] = test system: BaF3; experiment: Inhibition of EGFR-C797S/T790M/L858R mutant expressed in mouse BaF3 cells assessed as inhibition of ERK phosphorylation at 10 to 1000 nM incubated for 6 hrs by Western blotting analysis; assay type: cell-based; settings: dose 10-1000 nM; outline: as §1
# [6] = test system: PC-9; experiment: Inhibition of EGFR T790M/del19 mutant in human PC-9 cells assessed as reduction in S6 phosphorylation at 10 to 1000 nM by Western blotting analysis; assay type: cell-based; settings: dose 10-1000 nM
# [7] = test system: BaF3; experiment: Inhibition of EGFR-C797S/T790M/del19 mutant in mouse BaF3 cells assessed as reduction in ERK phosphorylation at 10 to 1000 nM by Western blotting analysis; assay type: cell-based; settings: dose 10-1000 nM
# [8] = test system: PC-9; experiment: Inhibition of EGFR T790M/del19 mutant in human PC-9 cells assessed as reduction in ERK phosphorylation at 10 to 1000 nM by Western blotting analysis; assay type: cell-based; settings: dose 10-1000 nM
# [9] = test system: BaF3; experiment: Inhibition of EGFR-C797S/T790M/del19 mutant in mouse BaF3 cells assessed as reduction in Akt protein level at 10 to 1000 nM by Western blotting analysis; assay type: cell-based; settings: dose 10-1000 nM
# [10] = test system: BaF3; experiment: Inhibition of EGFR-C797S/T790M/del19 mutant in mouse BaF3 cells assessed as reduction in Akt phosphorylation at 10 to 1000 nM by Western blotting analysis; assay type: cell-based; settings: dose 10-1000 nM
# [11] = test system: BaF3; experiment: Inhibition of EGFR-C797S/T790M/del19 mutant in mouse BaF3 cells assessed as reduction in S6 phosphorylation at 10 to 1000 nM by Western blotting analysis; assay type: cell-based; settings: dose 10-1000 nM
# [12] = test system: PC-9; experiment: Anti-tumor activity against EGFR T790M/del19 mutant expressing gefitinib-resistant human PC-9 cells xenografted in Balb-c nu/nu mouse assessed as growth inhibition at 50 mg/kg, po administered for 42 days; assay type: functional, organism-based; settings: time 42.0 day
# Outline: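 Balb-c nu/nu mice were implanted subcutaneously with 6×10^6 PC9-triple-mutant or PC9-T790M cells in 100 µl 1:2 Matrigel. At a mean tumour volume of ~200 mm³, mice were randomized (top and bottom 5% excluded) and dosed once daily by oral gavage. Caliper volume (0.5×L×W²) was measured twice weekly and expressed relative to day 0. n≥6 per group; Mann-Whitney U test.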
# [13] = test system: BaF3; experiment: Inhibition of EGFR-C797S/T790M/del19 mutant in mouse BaF3 cells assessed as reduction in EGFR phosphorylation at 10 to 1000 nM by Western blotting analysis; assay type: cell-based; settings: dose 10-1000 nM
# [14] = test system: PC-9; experiment: Anti-tumor activity against EGFR T790M/del19 mutant expressing gefitinib-resistant human PC-9 cells xenografted in Balb-c nu/nu mouse assessed as prolonged survival at 50 mg/kg, po administered for 42 days; assay type: functional, organism-based; settings: time 42.0 day
# [15] = test system: BaF3; experiment: Inhibition of EGFR-C797S/T790M/del19 mutant in mouse BaF3 cells assessed as reduction in S6 protein level at 10 to 1000 nM by Western blotting analysis; assay type: cell-based; settings: dose 10-1000 nM
# [16] = test system: PC-9; experiment: Inhibition of EGFR T790M/del19 mutant in human PC-9 cells assessed as reduction in EGFR phosphorylation at 10 to 1000 nM by Western blotting analysis; assay type: cell-based; settings: dose 10-1000 nM
# [17] = test system: PC-9; assay type: functional, organism-based; settings: Homo sapiens, dose 50.0 mg/kg, route po, time 60.0 day
# [18] = test system: NCI-H460; experiment: Anticancer activity against KRAS-mutated human NCI-H460 cells assessed as reduction in cell viability at 1 to 10000 nM incubated for 72 hrs by CellTiter-Glo assay; assay type: functional, cell-based; settings: dose 1-10000 nM
# [19] = test system: BaF3; experiment: Inhibition of EGFR-C797S/T790M/del19 mutant in mouse BaF3 cells assessed as reduction in ERK protein level at 10 to 1000 nM by Western blotting analysis; assay type: cell-based; settings: dose 10-1000 nM
# [20] = test system: PC-9; experiment: Inhibition of EGFR T790M/del19 mutant in human PC-9 cells assessed as reduction in Akt phosphorylation at 10 to 1000 nM by Western blotting analysis; assay type: cell-based; settings: dose 10-1000 nM
# [21] = test system: PC-9; assay type: functional, organism-based; settings: Homo sapiens, dose 50.0 mg/kg, route po, time 15.0 day
# [22] = test system: PC-9; assay type: functional, organism-based; settings: Homo sapiens, dose 50.0 mg/kg, route po, time 60.0 day; remark: listed apart in the source
# [23] = test system: A549; experiment: Anticancer activity against KRAS-mutated human A549 cells assessed as reduction in cell viability at 1 to 10000 nM incubated for 72 hrs by CellTiter-Glo assay; assay type: functional, cell-based; settings: dose 1-10000 nM
# [24] = test system: Ba/F3 EGFR-Del19/T790M/C797S; experiment: Cytotoxicity against mouse Ba/F3 EGFR-Del19/T790M/C797S cells assessed as inhibition of cell viability by measuring fold change at 300 nM incubated for 72 hrs in presence of cetuximab by CellTiter-Glo assay; assay type: functional, cell-based
structure (smiles),measurement,setting,value
Cc1ccc(C(=O)Nc2ccc(CN3CCN(C)CC3)c(C(F)(F)F)c2)cc1C#Cc1cnc2cccnn12,inhibition,[1],inactive
COc1cc(N2CCC(N3CCN(C)CC3)CC2)ccc1Nc1ncnc(Nc2ccccc2S(=O)(=O)C(C)C)n1,inhibition,[2],inactive
same,inhibition,[3],inactive
same,inhibition,[4],inactive
same,inhibition,[5],inactive
C=CC(=O)Nc1cc(Nc2nccc(-c3cn(C)c4ccccc34)n2)c(OC)cc1N(C)CCN(C)C,inhibition,[6],Active
same,inhibition,[7],inactive
same,inhibition,[8],Active
same,inhibition,[9],inactive
same,inhibition,[10],inactive
same,inhibition,[11],inactive
same,Activity,[12],Active
same,inhibition,[13],inactive
same,Activity,[14],Active
same,inhibition,[15],inactive
same,inhibition,[16],Active
same,inhibition,[17],Active
same,Activity,[18],Active
same,inhibition,[19],inactive
same,inhibition,[20],Active
same,Activity,[21],inactive
same,inhibition,[22],Active
same,Activity,[23],Active
same,Activity,[24],inactive
Cc1cc(Nc2ncc(Cl)c(Nc3ccccc3S(=O)(=O)C(C)C)n2)c(OC(C)C)cc1C1CCNCC1,inhibition,[2],inactive
same,inhibition,[3],inactive
same,inhibition,[4],inactive
same,inhibition,[5],inactive
